Measurements taken from PubChem BioAssay.
The source made the active and inactive calls.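 How the source made its calls, unless noted: active means viability loss from added drug above about 55%, and viability with drug at most 40%, in both replicates (limit read from the data, passing the limit was not always enough); inconclusive means both conditions met in only one replicate; inactive means neither replicate meets both conditions.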

What was measured:
[1] = reduced viability of SK-BR-3 breast cancer cells – cell-based, 24 h, human, pilot screen (AID 572;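 active means viability at or below 10% of carrier control in both of two separate runs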;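 further: compound exposure lasted between 18 and 24 h rather than exactly 24 h; 100% = carrier-treated control wells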); conditions: SK-BR-3 viability, CellTiter-Glo luminescence, at 10 µM, stronger effect = lower value
[2] = HUVEC growth inhibition – cell-based, human, primary screen (AID 575;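 active means viability at or below 30% in both replicate assays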;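 further: 100% = median of untreated cell wells with 0.1% DMSO on each plate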); conditions: HUVEC proliferation, CellTiter-Glo luminescence, 72 h; at 10 µM; stronger effect = lower value
Procedure, shortened: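 Test system: primary human umbilical vein endothelial cells; medium: endothelial basal medium with 2% FBS plus growth supplements; dosing: 10 µM compound only; times: 72 h treatment at 37 °C; signal: CTG luminescence; read-out: % viability relative to median vehicle-well signal on each plate; control set: vehicle and MePR control wells; plate: 384-well, collagen-coated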

[3] = H69AR cell proliferation blockers – human, duplicate replicates, primary screen (AID 580;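 active means viability at or under a set limit in both replicates, limit being median viability minus 3 SD, cut at about 48% in these data, passing the limit was not always enough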;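 further: 100% = mean luminescence of untreated wells and 0% = no signal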); conditions: H69AR lung tumor cells viability, ATP luminescence, 72 h; at 10 µM; stronger effect = lower value
[4] = MRP1 drug-resistance reversers in H69AR cells – cell-based, doxorubicin co-treatment, pilot screen (AID 601); conditions: CellTiter-Glo, 72 h, at 10 µM; for differential viability (reversal): stronger effect = higher value
[5] = yeast transport mutant growth inhibition pilot in 384-well plates, post-Golgi transport modulator project (AID 636; in the data active means inhibition above about 31%); conditions: absorbance 615 nm, about 18 h, stronger effect = higher value
[6] = growth suppression of yeast trafficking mutant, preliminary HTS, modulators of trafficking downstream of Golgi apparatus project, 1536-format plate, OD 615 nm (AID 637; in the data active means inhibition above about 30%); conditions: yeast transport mutant growth, absorbance 615 nm, 18 h; stronger effect = higher value
[7] = H69AR cells + 2 uM doxorubicin, measured here: viability with 2 uM doxorubicin, stronger effect = lower value
[8] = H69AR cells, compound alone cytotoxicity

SMILES | viability [1] | viability [2] | viability [3] | differential viability (reversal) ([4]; H69AR cells + 2 uM doxorubicin) | viability [4, 7] [%] | viability [4, 8] [%] | inhibition [5] | inhibition [6]
CCc1nnc(-n2nc(C)cc2-c2ccccc2)n1N | 107% (inactive) | 118% (inactive) | 93.5% (inactive) | 2.83% (inactive) | 90.7 | 93.5 | -2.47% (inactive) | -1.8% (inactive)
O=C(Nc1cnn(Cc2ccc(F)cc2)c1)c1cnccn1 | 117% (inactive) | 85.2% (inactive) | 98.8% (inactive) | 1.69% (inactive) | 97.1 | 98.8 | -2.34% (inactive) | 3.93% (inactive)
CCOC(=O)N1CCN(C(=O)COc2cc(=O)n(C)c3ccccc23)CC1 | 98% (inactive) | 98.2% (inactive) | 98.2% (inactive) | 16.7% (inactive) | 81.5 | 98.2 | 0.91% (inactive) | 15.9% (inactive)
C=CCNc1nc2c(c(=O)n(C)c(=O)n2C)n1CCCCCC | 92% (inactive) | 60.4% (inactive) | 82.6% (inactive) | 0.165% (inactive) | 82.4 | 82.6 | -5.73% (inactive) | 5.27% (inactive)
Cc1nn(-c2nc3ccccc3[nH]2)c(N)c1-c1ccccc1 | 97% (inactive) | 62.5% (inactive) | 41.3% (active) | -27.6% (inactive) | 68.9 | 41.3 | 11.6% (inactive) | 2.7% (inactive)
CC(=O)Nc1cc(NC(C)=O)cc(C(=O)OCC(=O)N2CC(C)OC(C)C2)c1 (configuration not stated) | 94% (inactive) | 99.9% (inactive) | 102% (inactive) | 8.29% (inactive) | 94.1 | 102 | -6.62% (inactive) | -3.64% (inactive)
CCOC(=O)C1CCN(C(=O)Nc2ccc3nc(C)c(C)nc3c2)CC1 | 101% (inactive) | 109% (inactive) | 95.5% (inactive) | 15.9% (inactive) | 79.6 | 95.5 | -3.87% (inactive) | -1.09% (inactive)
Cc1cnc(C(=O)Nc2nnc(C(C)C)s2)cn1 | 113% (inactive) | 113% (inactive) | 87.4% (inactive) | 6.11% (inactive) | 81.2 | 87.4 | -0.26% (inactive) | -1.97% (inactive)
Cn1c(=O)cc(OCCCC(=O)N2CCCCC2)c2ccccc21 | 98% (inactive) | 87.5% (inactive) | 91.5% (inactive) | 12% (inactive) | 79.5 | 91.5 | -1.82% (inactive) | 0.98% (inactive)
O=C(NC1CCCCCC1)c1cc(S(=O)(=O)N2CCC3(CC2)OCCO3)ccc1F | 106% (inactive) | 98.2% (inactive) | 88.3% (inactive) | -4.04% (inactive) | 92.4 | 88.3 | 0.27% (inactive) | 3.27% (inactive)
C=CCn1c(=O)c2ccccc2n2c(SC(C)C(=O)Nc3nc(-c4ccccc4)cs3)nnc12 (configuration not stated) | 66% (inactive) | 65.7% (inactive) | 79.6% (inactive) | -2.34% (inactive) | 81.9 | 79.6 | 2.6% (inactive) | 5.41% (inactive)
Nc1cccc(C(=O)O)c1 | 129% (inactive) | 98.2% (inactive) | 94.8% (inactive) | 7.12% (inactive) | 87.7 | 94.8 | 1.82% (inactive) | 0.33% (inactive)
COC(=O)c1ccccc1NC(=O)C1CC=CCC1C(=O)O (configuration not stated) | 117% (inactive) | 99.7% (inactive) | 84.8% (inactive) | 1.5% (inactive) | 83.3 | 84.8 | -9.73% (inactive) | -0.81% (inactive)
COc1ccccc1NC(=O)Cc1noc(CSc2cc(C)c3ccccc3n2)n1 | 104% (inactive) | 89.5% (inactive) | 92.5% (inactive) | 11.8% (inactive) | 80.7 | 92.5 | -4.59% (inactive) | 1.64% (inactive)
O=C(CSc1nc(N2CCCCC2)nc(N2CCCCC2)n1)Nc1nccs1 | 123% (inactive) | 85.4% (inactive) | 77.3% (inactive) | 4.8% (inactive) | 72.5 | 77.3 | -2.21% (inactive) | -7.21% (inactive)
Cc1nn(-c2ccc(F)cc2)c2sc(C(=O)N3CCCCCC3)cc12 | 93% (inactive) | 92% (inactive) | 78.8% (inactive) | -14% (inactive) | 92.8 | 78.8 | -2.7% (inactive) | 12.2% (inactive)
CCOC(=O)c1c(C)oc2ccc(NS(=O)(=O)c3ccc4c5c(cccc35)C(=O)N4)cc12 | 103% (inactive) | 76.9% (inactive) | 83.9% (inactive) | 0.75% (inactive) | 83.1 | 83.9 | -7.53% (inactive) | 5.27% (inactive)
CN=c1sc2ccccc2n1CC(O)COCc1ccco1 (configuration not stated) | 107% (inactive) | 86.6% (inactive) | 98.4% (inactive) | 10.8% (inactive) | 87.5 | 98.4 | -8.49% (inactive) | 1.94% (inactive)
CCOC(=O)c1ccc(N(CC(=O)NC2CCCC2)C(=O)CNC(=O)c2ccco2)cc1 | 90% (inactive) | 95.4% (inactive) | 93.9% (inactive) | 1.51% (inactive) | 92.4 | 93.9 | 0.13% (inactive) | -2.46% (inactive)
CCC1(C(=O)OC)NC(c2cccc(F)c2)C2C(=O)N(C)C(=O)C21 (configuration not stated) | 91% (inactive) | 96.1% (inactive) | 88.3% (inactive) | -1.59% (inactive) | 89.8 | 88.3 | -6.08% (inactive) | 0.73% (inactive)
O=C(CSc1nnc(-c2ccccc2)o1)NC1CCCCC1 | 75% (inactive) | 105% (inactive) | 98.5% (inactive) | 14.7% (inactive) | 83.9 | 98.5 | -7.12% (inactive) | 3.55% (inactive)
CCOC(=O)c1[nH]c2ccc(C)cc2c1NC(=O)CN1CCCCC1 | 107% (inactive) | 106% (inactive) | 87.8% (inactive) | 0.72% (inactive) | 87.1 | 87.8 | -5.73% (inactive) | -3.09% (inactive)
Cc1cc(C)n(C(C)n2nc(C)cc2C)n1 | 107% (inactive) | 103% (inactive) | 87.8% (inactive) | 9.01% (inactive) | 78.8 | 87.8 | -7.87% (inactive) | -0.91% (inactive)
CC1CNCCN1S(=O)(=O)c1cccc2cnccc12 (configuration not stated) | 100% (inactive) | 84.4% (inactive) | 102% (inactive) | 5.87% (inactive) | 96.2 | 102 | 1.3% (inactive) | -1.83% (inactive)
